The results in this text go back to ChEMBL document CHEMBL1144783, “Novel bisbenzimidazoles with antileishmanial effectiveness” (Bioorg Med Chem Lett, 2008).

In assay [1] the test system is Leishmania donovani. Put plainly: Antileishmanial activity against Leishmania donovani by Alamar blue assay. It counts as functional, organism-based. A digest of the protocol: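 L. donovani promastigotes at 2×10^6 cells/ml, 96-well format. Compounds dissolved in DMSO (2 mg ml⁻¹ stock), diluted in culture medium to final concentrations; matching DMSO dilutions as controls. Incubation 72 h at 26 °C; growth read by Alamar blue.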
(In general: The colour change of resazurin is a common sign of viable cells or microbes.)

Assay [2] concerns Pneumocystis carinii. Kind of assay: Antileishmanial activity against Pneumocystis carinii. It counts as functional, organism-based.
Assay [3] concerns Trypanosoma brucei rhodesiense. Put plainly: […] rhodesiense STIB 900 after 3 days. The assay is classed as functional, organism-based. The following applies: STIB 900, 72 h. In short, it runs like this:
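Bloodstream-form trypomastigotes, 8×10^3 per well in 100 μl medium, 96-well plates. Incubated 3 days, then resazurin added and fluorescence read after a further 24 h at 37 °C to gauge parasite growth. IC50 reported.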

For assay [4], the system named is Vero. Put plainly: Cytotoxicity against african green monkey Vero cells by neutral red assay. The assay is classed as cell-based. The settings on record: Chlorocebus sabaeus.

A value given as a limit tells only on which side of the number the result lay.

Usually IC50 stands for the concentration that inhibits the measured activity by half. In general, IC90 refers to the concentration needed for an effect of 90%.

For `c1ccc2[nH]c(-c3ccc(OCCCCOc4ccc(-c5nc6ccccc6[nH]5)cc4)cc3)nc2c1`, the IC50 in assay [1] is 4.9 µM; in assay [2], 169 µM; in assay [3] it was greater than 60 µM; in assay [4], greater than 100 µM. In assay [1], this molecule had an IC90 of 12.9 µM.

As to `c1cc(OCCCCCOc2cccc(-c3nc4ccccc4[nH]3)c2)cc(-c2nc3ccccc3[nH]2)c1`, the IC50 worked out at 10.3 µM in assay [1], 5.2 µM in assay [2], 0.85 µM in assay [3] and 12.3 µM in assay [4]. The same molecule had a 90% effect concentration (IC90) in assay [1] of 45.1 µM.

`c1ccc2[nH]c(-c3ccc(OCCCOc4ccc(-c5nc6ccccc6[nH]5)cc4)cc3)nc2c1`: the concentration for half-maximal inhibition (IC50) in assay [1] is 1.5 µM; in assay [2], 10.2 µM; in assay [3], greater than 60 µM; in assay [4], 27.2 µM. For the same molecule, the 90% effect level in assay [1] (IC90) was put at 3.3 µM.

Take `N=C(N)c1ccc(OCCCCCOc2ccc(C(=N)N)cc2)cc1` [PENTAMIDINE]: the 90% effect level in assay [1] (IC90) was put at 9.8 µM. In addition, the IC50 in assay [3] is 0.05 µM; in assay [4], greater than 100 µM.

`c1ccc2[nH]c(-c3ccc(OCCCCCCCOc4ccc(-c5nc6ccccc6[nH]5)cc4)cc3)nc2c1`: the IC50 in assay [1] was 13.6 µM; in assay [2], greater than 100 µM; in assay [3], greater than 60 µM; in assay [4] it was 46.1 µM. The molecule further had an IC90 in assay [1] of 56.2 µM.

Consider `c1ccc2[nH]c(-c3ccc(OCCCCCCOc4ccc(-c5nc6ccccc6[nH]5)cc4)cc3)nc2c1`, for which the IC50 in assay [1] was 11.8 µM; in assay [2] it was greater than 100 µM; in assay [3] it was greater than 60 µM; in assay [4], 27.9 µM. In addition, the IC90 in assay [1] amounted to 53.8 µM.

As for `c1ccc2[nH]c(-c3ccc(OCCCCCOc4ccc(-c5nc6ccccc6[nH]5)cc4)cc3)nc2c1`, the IC50 in assay [1] was 1.4 µM; in assay [2] it was 54.1 µM; in assay [3], greater than 60 µM; in assay [4], 28.7 µM. The molecule further showed an IC90 in assay [1] of 3.1 µM.
